Compounds with a hit are over-represented: about 5.3% of the library has one in this group of screens.
Mdm2-MdmX inh – inhibitors of human Mdm2/MdmX interaction; inhibition, % at 8 µM; AID 485346; SaOS-2 split-luciferase Mdm2/MdmX complementation, luminescence; O15151+Q00987; 3% of 330,000 active;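 active = inhibition of at least 50% at 8 µM in the primary screen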
Target sequence (O15151 whole entry, looked up): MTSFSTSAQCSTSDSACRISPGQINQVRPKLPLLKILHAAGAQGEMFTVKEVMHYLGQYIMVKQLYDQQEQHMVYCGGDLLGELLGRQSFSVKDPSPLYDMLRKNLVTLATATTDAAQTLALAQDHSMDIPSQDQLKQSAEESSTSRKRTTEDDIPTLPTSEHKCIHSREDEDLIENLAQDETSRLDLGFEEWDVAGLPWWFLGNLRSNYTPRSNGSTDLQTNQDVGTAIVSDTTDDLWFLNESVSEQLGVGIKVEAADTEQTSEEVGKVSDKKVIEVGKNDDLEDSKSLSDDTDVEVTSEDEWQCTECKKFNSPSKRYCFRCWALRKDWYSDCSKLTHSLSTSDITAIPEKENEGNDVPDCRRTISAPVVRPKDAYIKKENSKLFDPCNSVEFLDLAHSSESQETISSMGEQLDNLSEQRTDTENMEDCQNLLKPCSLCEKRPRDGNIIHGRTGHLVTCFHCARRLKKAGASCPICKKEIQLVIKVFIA
Target sequence (Q00987 whole entry, looked up): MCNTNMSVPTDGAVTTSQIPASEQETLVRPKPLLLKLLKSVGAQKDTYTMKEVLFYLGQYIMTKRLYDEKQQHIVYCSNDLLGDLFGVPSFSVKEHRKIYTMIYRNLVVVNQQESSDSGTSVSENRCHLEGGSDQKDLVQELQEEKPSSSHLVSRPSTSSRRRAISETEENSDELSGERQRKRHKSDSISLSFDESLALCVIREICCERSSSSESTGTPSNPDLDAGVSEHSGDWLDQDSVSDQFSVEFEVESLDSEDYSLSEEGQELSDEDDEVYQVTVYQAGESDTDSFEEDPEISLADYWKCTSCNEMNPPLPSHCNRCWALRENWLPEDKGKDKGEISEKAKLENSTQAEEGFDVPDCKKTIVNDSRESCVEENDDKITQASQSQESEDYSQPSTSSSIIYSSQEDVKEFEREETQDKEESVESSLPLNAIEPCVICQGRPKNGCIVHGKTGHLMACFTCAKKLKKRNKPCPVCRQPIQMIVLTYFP
Calb FLC – C. albicans growth modulation with fluconazole. C. albicans CaCi-2 (fluconazole-resistant clinical isolate) + fluconazole, Alamar Blue growth, 48 h. growth inhibition, % (concentration not given with the values). 0.57% of 300,000 active. AID 1979;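 active = growth inhibition above about 58% in most replicates, limit read from the data, passing the limit was not always enough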;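 also: all wells also contain fluconazole at 8 µg/ml as a sub-toxic cotreatment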
CSC inhib – blocks cancer stem cells; 1.1% of 300,000 active; inhibition, % at 7.5 µM; AID 2717; cancer stem cell-like cells viability, luminescence; in the data active = inhibition above about 75%; tested in HMLE shEcad cells
T cruzi repl – T. cruzi replication inhibition; T. cruzi beta-gal in NIH3T3, luminescence, 90 h; inhibition, % (no concentration beside the values); 1.4% of 300,000 active;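 active = mean inhibition across valid replicates above about 55%, limit read from the data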;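 also: signal also drops with host cell toxicity which is not excluded here; higher percent means less beta-gal luminescence so fewer parasites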
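Incubation – ≥90 h infection period, 3 h prior cell attachment · System – NIH/3T3 fibroblasts plus reporter T. cruzi · Doses – compound pinned at 50 nL/well, DMSO · Read-out basis – percent inhibition of parasite-derived β-gal signal · Signal – luminescent β-galactosidase signal after 60 min lysis · Also added – 5000 T. cruzi trypomastigotes/well · Medium – Low-serum DMEM with 2% FBS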
Beta apoptosis – blocks beta cell apoptosis | INS-1E cytokine-induced death, ATP luminescence, 48 h; percent of positive-control rescue, neutral wells zero | protection from apoptosis, % (test concentration not listed) | 0.8% of 300,000 active;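 active = Every replicate reaches about 75%, or at least half do and their mean reaches it too, limit read from the data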;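 also: higher means more ATP so stronger rescue from cytokine killing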
NLRP3 yeast inh – NALP3 inhibition in yeast; Yeast reconstituted NLRP3/ASC/caspase-1, beta-gal luminescence, 24 h; inhibition, % at 10 µM; 0.39% of 330,000 active;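 active = inhibition of 50% or more; inactive = inhibition below 50%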
Each line names hits and unclear results; the compound was inactive in the other large screens; ! = not active in a repeat.

CN1CCN(c2nc(C(N)=O)cc(-c3ccccc3)n2)CC1	none
CCSc1nc(N2CCOCC2)c2c(c1C#N)CC(C)(C)N(C)C2	none (no result: Beta apoptosis)
COc1ccc(Cc2noc(CN3CCCN(C4Cc5ccccc5C4)CC3)n2)cc1OC	T cruzi repl 60
CCCCn1nc(C(=O)Nc2nc3c(s2)CCCC3)c2ccccc2c1=O	T cruzi repl 56
O=C(/C=C/c1ccc([N+](=O)[O-])s1)N1CCCCC1	none
O=C(CCCOc1ccccc1)N1CCN(c2ccccc2)CC1	none
O=C(OCC(=O)N(C1CCCCC1)C1CCCCC1)c1ccccc1O	none
O=C(c1cc(-c2ccccc2)n[nH]1)N1CCc2c([nH]c3ccccc23)C1c1ccccn1 (configuration not stated)	Calb FLC 98
CCC(Oc1ccccc1)C(=O)Nc1ncc([N+](=O)[O-])s1 (configuration not stated)	Calb FLC 93.9
O=C(CN1CCCCCC1)NCC1CCCO1 (configuration not stated)	none
CCOc1ccc(Nc2nc(N3CCCC3)nc(N3CCN(c4ccc(OC)cc4)CC3)n2)cc1	T cruzi repl 61 (no result: CSC inhib)
CS(=O)(=O)N1CCN(C(=O)c2cc(-c3cccnc3)nc3ccc(Br)cc23)CC1	none (no result: CSC inhib)
CC12CC3(C)CC(C)(C1)CC(C(=O)NCc1ccccn1)(C2)C3	none
CCOC(=O)c1c(NC(=O)CSc2nc3cc(Cl)ccc3c(=O)n2Cc2ccco2)sc(C(=O)N(C)C)c1C	T cruzi repl 61.0
Cn1c(SCc2ccc([N+](=O)[O-])cc2)nnc1-c1cccnc1	none
CCOC(=O)/C(=N/Nc1ccccc1)N1CCCc2ccccc21	none
Cc1ccc2oc(-c3cccc(NC(=O)Cn4cnc5c(=O)n(C)c(=O)n(C)c54)c3)nc2c1	Calb FLC 122.4
Nc1cccc(NC(=O)c2cccs2)c1	none
Cc1ccc2occ(/C=N/NC(=O)c3ccc(Cl)cc3)c(=O)c2c1	none
COc1cccc(COC(=O)c2nn(-c3ccccc3)nc2N)c1	none
CN1CCN(c2ccccc2NC(=O)Cn2ncc3c([nH]c4ccccc43)c2=O)CC1	none
CN(CC(=O)Nc1ccccc1Br)C(=O)c1cc(Cl)nc2ccccc12	none (no result: Calb FLC, CSC inhib, T cruzi repl)
Cc1ccccc1C1c2[nH]c3ccccc3c2CCN1Cc1cccn1-c1ncccn1 (configuration not stated)	T cruzi repl 55.0 (no result: CSC inhib)
CC(CC(=O)Nc1ncc([N+](=O)[O-])s1)c1ccccc1 (configuration not stated)	Calb FLC 92.2 (no result: T cruzi repl)
O=C(CC1C(=O)N(c2ccccc2)C(=S)N1c1ccccc1)c1ccc(Br)cc1 (configuration not stated)	none
COc1ccc(NC(=O)c2sccc2SCc2cccc(C(F)(F)F)c2)cc1	T cruzi repl 69
O=C(/C=C/c1ccccc1F)c1cccc([N+](=O)[O-])c1	none
CC(C)=CCc1c(-c2ccc(O)cc2O)oc2c3c(cc(O)c2c1=O)OC(C)(C)C=C3	none
COc1ccccc1CNc1ccc2nnc(CCNC(=O)c3ccc(C)cc3)n2n1	none
CC(C)n1c(CN(C)Cc2ccccc2)nc2c1c(=O)n(C)c(=O)n2C	Beta apoptosis 96
Cc1ccc(S(=O)(=O)Nc2cccc(C(=O)NC3CCN(Cc4ccccc4)CC3)c2)cc1F	T cruzi repl 56 (no result: Beta apoptosis)
CC1=NN(C(N)=S)C(=O)C1N=Nc1cccc2ccccc12 (configuration not stated)	Calb FLC 108.0 (no result: Mdm2-MdmX inh, NLRP3 yeast inh)
O=C(CSc1ccc2nnc(-c3ccncc3)n2n1)NCC1CCCO1 (configuration not stated)	none (no result: Beta apoptosis)
Brc1ccc(OCCCOc2cccc3cccnc23)cc1	none
Cc1csc(NC(=O)c2cc(=O)[nH]c3ccccc23)n1	none
CC1=NN(C(N)=S)C(=O)C1N=Nc1cccc(Cl)c1C (configuration not stated)	none
COC(=O)Nc1nc(-c2cc(Cl)ccc2Cl)cs1	T cruzi repl 80 (no result: CSC inhib, Beta apoptosis)
O=C(OCc1ccccc1)c1cn(-c2ccccc2)nc1-c1ccncc1	T cruzi repl 57 (no result: Beta apoptosis)
CCCCCOC(=O)Nc1ccc(S(=O)(=O)Nc2cccc([N+](=O)[O-])c2)cc1	none
Cc1ccc(-n2c(SCC(=O)c3c(N)n(C)c(=O)n(C)c3=O)nc3sc4c(c3c2=O)CCCC4)c(C)c1	T cruzi repl 68.0, Beta apoptosis 102.2
O=C(/C=C/c1ccc([N+](=O)[O-])s1)N1CCCC1	T cruzi repl 69.3
CCc1c(C2(O)CCCCC2)[nH]c2c(C(=O)OC)cc(Cl)cc12	CSC inhib 104.9 (no result: Mdm2-MdmX inh, NLRP3 yeast inh)
CC(C)c1ccc(NC(=S)NNC(=O)c2cccnc2)cc1	Calb FLC inconclusive
CC(=O)Oc1ccc2occ(C(=O)c3ccccc3)c2c1	none
Cc1ccc(Cl)cc1N1CCN(C(=O)C2CCN(S(=O)(=O)c3c(C)nn(C)c3C)CC2)CC1	none
CCOC(=O)COc1cc(Br)c(C2NC(=O)NC(C)=C2C(C)=O)cc1OCC (configuration not stated)	none
Clc1ccc(OCCCCCN2CCCC2)c(Br)c1	T cruzi repl 68
Cc1ccc(Cl)cc1NC(=S)N/N=C/c1cccc2ccccc12	CSC inhib inconclusive, T cruzi repl 59
CC(=O)Nc1ccc(OS(=O)(=O)c2ccc([N+](=O)[O-])cc2)cc1	T cruzi repl 71
Cc1ccc(S(=O)(=O)N2CCCC(NC(=O)N3CCN(c4ccccc4)CC3)C2)cc1 (configuration not stated)	none
COc1ccc(Nc2nc(-c3ccccc3O)nc3ccccc23)cc1	CSC inhib 81
CCCN1CCN(CCNC(=O)Nc2ccccc2Cl)CC1	none
O=[N+]([O-])c1c(C(Cl)Cl)nn(-c2ccc(Cl)cc2)c1N1CCCCC1	Calb FLC 81
CCOC(=O)C(=O)N1CCN(c2ccccc2OC)CC1	none
Cc1nc(N2CCC(C)CC2)c2c(C)c(C(=O)Nc3ccc(C(F)(F)F)cc3)sc2n1	T cruzi repl 61
COc1cc(OC)cc(C(=O)OC/C(O)=C(\C#N)c2nc3ccccc3[nH]2)c1	Beta apoptosis 101
Cc1ccc(-n2c(-c3ccco3)nc3nc4ccccc4nc32)cc1F	none
Nc1nn(S(=O)(=O)c2ccccc2)cc1-c1cccc([N+](=O)[O-])c1	T cruzi repl 57
COc1ccccc1N1CCN(C(=O)c2cc3cc(Cl)ccc3[nH]2)CC1	Calb FLC 114
O=C(c1cccs1)N(Cc1ccco1)Cc1cc2ccccc2[nH]c1=O	none
O=C(/C=C/c1cccc(Br)c1)c1ccc2c(c1)OCO2	CSC inhib 78
O=C(NNc1cccc(Cl)c1)c1cccnc1Cl	Calb FLC 33
Oc1cccc(Nc2c3ccccc3nc3ccccc23)c1	T cruzi repl 70 (no result: Beta apoptosis)

Screening data as filed in PubChem.
